Not all results are given here.
PGC1a Ac signal: raises PGC1a acetylation signal in U2OS cells | U2OS PGC1a acetylation AlphaScreen, overnight | activation, % at 15.6 µM | 0.21% of 350,000 active | AID 651723;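 active = every replicate reaching activation of at least 50%, whatever the mean replicate activation; inconclusive = replicates that disagree or another doubt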;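 also: hits raise the AlphaScreen acetylation signal above neutral controls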
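Test system: U2OS cells expressing flag-PGC1a plus GCN5; Amount: 7000 U2OS cells per well; Compound: single test concentration per compound; Incubation: compound overnight at 37 °C, each detection step 1 h RT; Signal: AlphaScreen lysate read.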
G6PC hep suppr: PGC-1a acetylation activator altering hepatocyte G6PC expression | shares compounds with PGC1a Ac signal | primary mouse hepatocytes, G6PC mRNA qPCR, forskolin | G6PC suppression (normalized activity, % of positive control; higher = more suppression), % at 26 µM | 240 tested, under 10 active;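 active = dose curves showing G6PC suppression whose half-maximal dose is at most twice the top valid dose; inconclusive = flat curves with moderate negative activity, or unreliable fits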;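 also: G6PC expression relative to GAPDH housekeeping gene as delta delta Ct; 0% = median of neutral control wells and 100% = median of positive control wells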
Hep PCK1 suppr: PGC-1a acetylation activator altering hepatocyte PCK1 expression. shares compounds with PGC1a Ac signal. primary mouse hepatocytes, PCK1 mRNA qPCR, forskolin-stimulated. PCK1 expression decrease, unspecified at 26 µM. 230 tested, under 10 active. AID 743465;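 active = compounds lowering PCK1 expression whose fitted half-maximal concentration is at most twice the top tested dose; inconclusive = flat fit with moderate opposite-direction effect, or poor fit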;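 also: values are delta delta Ct of PCK1 relative to GAPDH; higher delta delta Ct means lower PCK1 expression so positive values indicate hits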
Hep PGC-1a down: hepatocyte PGC-1a expression change via PGC-1a acetylation activation. shares compounds with PGC1a Ac signal. primary mouse hepatocytes, PGC-1a mRNA qPCR, forskolin; top dose 26 µM. max activity (PGC-1a expression decrease), %. 240 tested, under 10 active;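 active = compound lowering PGC-1a expression with fitted half-maximal concentration at most twice its top tested dose; inconclusive = flat curve with moderate opposite-direction effect, or poor fit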;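 also: 0% = neutral control wells median and 100% = positive control wells median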
* marks the source's active call; other numbers are inactive results; ? = inconclusive; · = not tested or not shown; [ ] = dose if it differs, or a comment.

SMILES	PGC1a Ac signal	G6PC hep suppr	Hep PCK1 suppr	Hep PGC-1a down
O=C(Nc1nc2c(s1)CN(Cc1ccccc1)CC2)c1c(F)cccc1F	-41	·	·	·
CCSc1ccccc1C(=O)NCCCn1ccnc1	-95	·	·	·
CCO[C@H]1OC(C(=O)N2CCCCCCC2)=C[C@@H](C2CCCCC2)[C@@H]1CCCO	84*	-2	62	51
O=C(COC(=O)C1CC2CCCC(C1)C2=O)Nc1ccc(F)c(Cl)c1 (configuration not stated)	-48	·	·	·
COc1cc(-c2cnc3c(NC(C)=O)cc(-c4ccccc4CN(C)C)cn23)cc(OC)c1OC	?	505	84	55
CCC(C)NCCOCCOc1ccc(C)cc1OC (configuration not stated)	-50	·	·	·
COc1cc(CN2CCC(C(=O)NCCC(C)C)CC2)ccc1OCc1ccccc1	?	909	178	56
Cc1cc(=O)[nH]c(NN)n1	-50	·	·	·
CN(C)CCOc1ccc2c(c1)C(=O)C(=Cc1ncc([N+](=O)[O-])n1C)C2	-93	·	·	·
C[C@H]1CN([C@@H](C)CO)C(=O)CCCn2nncc2CO[C@@H]1CN(C)C(=O)c1ccc(N2CCN(C)CC2)cc1	-56	·	·	·
Fc1ccc(-c2nn3c(C4COc5ccccc5O4)nnc3s2)cc1 (configuration not stated)	55*	39	-36	79
CCOC(=O)C(C)n1cnc2c(nnn2-c2ccc(C)cc2)c1=O (configuration not stated)	-67	52	-31[8 µM]	?
O=C(c1ccco1)N1CCN(c2nnc(-c3ccccc3)c3ccccc23)CC1	?	43	18	?
COc1ccc(-c2nc3c(C)cc(Br)cn3c2Cc2ccc(C)cc2)cc1OC	?	215	131	99
O=C(Nc1cnc2ccccc2c1)c1cccnc1	267*	·	-15	-30
O=C(Cn1c(CN2CCCCC2)nc2ccccc2c1=O)Nc1ccccc1	-50	19[8 µM]	63	95
O=C1C=CCCN1S(=O)(=O)/C=C/c1ccccc1	-59	·	·	·
CN1CCN(c2ccc(CNC(=O)c3ccc(-c4ccnn4C)c4ccoc34)cc2)CC1	?	·	?	229
CC1(Cc2ccc(Cl)cc2)C(=O)Nc2c(Cl)ccc(Cl)c21 (configuration not stated)	80*	-63	·	?
COc1ccc(S(=O)(=O)N2CCOCC2)cc1NC(=O)CCNC(=O)c1ccc(Cl)cc1	76*	3	49	?
COc1ccccc1-c1ccc2c(c1)O[C@@H](CN(C)Cc1ccc3c(c1)OCO3)[C@@H](C)CN([C@@H](C)CO)S2(=O)=O	65*	553	110	54
CC1=C(C(=O)OCc2ccc3c(c2)OCO3)C(c2ccc(Cl)cc2)NC(=O)N1 (configuration not stated)	-43	·	·	·
Cc1ccc(S(=O)(=O)/N=C2/C=C(Sc3ncn[nH]3)C(=O)c3ccccc32)cc1	-77	·	·	·
CN(C)C(=O)C[C@@H]1C=C[C@@H](NS(=O)(=O)c2ccccc2)[C@@H](CO)O1	-54	·	·	·
C[C@H]1CN([C@@H](C)CO)C(=O)c2cccc(NC(=O)Nc3cccc4ccccc34)c2O[C@H]1CN(C)Cc1ccc(C(=O)Nc2ccccc2N)cc1	81*	-38	-11	-13
SMILES	PGC1a Ac signal	G6PC hep suppr	Hep PCK1 suppr	Hep PGC-1a down
Cc1ccc(NC(=O)c2ccccc2)cc1-n1cnnn1	-40	·	·	·
COC(=O)c1nn(-c2ccccc2)ccc1=O	-44	·	·	·
CC1=C(C(N)=O)C(c2cccnc2)n2nc(-c3cccc(Cl)c3)nc2N1 (configuration not stated)	93*	15	30	91
CCCCCOC(=O)Cc1c(O)c2ccccc2n(C)c1=O	-43	-30	-16	-27
Oc1ccc(C2CNCCc3c2cc(O)c(O)c3Cl)cc1 (configuration not stated)	-42	·	·	·
CCCc1nc2c(=O)n(C)c(=O)nc-2n(C)n1	-75	·	·	·
COc1ccc(C(=O)Nc2cccc(NC(=O)c3ccc(OC)c(OC)c3)n2)cc1OC	-61	·	·	·
C[C@@H]1CN([C@H](C)CO)C(=O)c2c(c3ccccc3n2C)-c2ccccc2CO[C@@H]1CN(C)C(=O)Nc1cccc(C(F)(F)F)c1	68*	112	196	157
C[C@H]1CCCCO[C@H](CN(C)Cc2ccncc2)[C@@H](C)CN([C@@H](C)CO)C(=O)c2cc(NS(=O)(=O)c3ccccc3)ccc2O1	-73	·	·	·
O=C(COc1ccc(Cl)cc1)NCCCNC(=O)c1cccnc1	112*	-17	11	58
O=C(Cc1ccccn1)NCC[C@@H]1CC[C@H](NC(=O)Nc2ccc(C(F)(F)F)cc2)[C@@H](CO)O1	-50	·	·	·
COc1ccc(S(=O)(=O)N(C)CC(=O)Nc2cccc(C(C)=O)c2)cc1Cl	?	17	13	?
O=C(O)C1CCCN1S(=O)(=O)c1cc(Cl)ccc1Cl (configuration not stated)	-42	·	·	·

Screening data: PubChem BioAssay, Broad Institute
